{"source": "ChEMBL document CHEMBL4396917", "about": "“Synthesis and biological evaluation of novel benzylidene-succinimide derivatives as noncytotoxic antiangiogenic inhibitors with anticolorectal cancer activity in vivo” (Eur J Med Chem, 2019)", "key": {"[1]": {"system": "Mus musculus", "assay": "Antiangiogenic activity in Matrigel plug angiogenic Balb/c mouse model assessed as impaired vascularization by measuring loss of red colour in VEGF-supplemented matrigel at 20 to 60 mg/kg, sc measured after 15 days", "type": "functional, organism-based", "outline": "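Balb/c nude mice (6–8 weeks), three groups, injected subcutaneously with 400 μL Matrigel alone or with VEGF (250 ng/mL) and/or compound; after 15 days plugs removed, weighed and photographed.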"}, "[2]": {"target": "Mitogen-activated protein kinase 3 (Homo sapiens) (UniProt P27361)", "sequence (P27361 whole entry)": "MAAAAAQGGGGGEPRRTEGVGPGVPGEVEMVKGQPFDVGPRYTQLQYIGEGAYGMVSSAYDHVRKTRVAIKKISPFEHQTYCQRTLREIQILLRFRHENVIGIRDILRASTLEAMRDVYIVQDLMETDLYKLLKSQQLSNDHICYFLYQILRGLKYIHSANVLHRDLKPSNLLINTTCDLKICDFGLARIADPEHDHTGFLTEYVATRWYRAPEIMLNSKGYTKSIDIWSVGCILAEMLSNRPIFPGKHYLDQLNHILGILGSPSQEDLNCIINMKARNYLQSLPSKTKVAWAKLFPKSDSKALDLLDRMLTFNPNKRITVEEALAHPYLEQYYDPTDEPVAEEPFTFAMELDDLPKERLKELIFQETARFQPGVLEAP", "assay": "Inhibition of ERK1 (unknown origin) at 10 uM using myelin basic protein as substrate in presence of [gamma-33P]-ATP by scintillation counting analysis relative to control", "outline": "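Radiometric kinase panel run by a contract lab. Kinase (5–10 mU) in 25 mM Tris pH 7.5, 0.02 mM EGTA, 0.66 mg/mL myelin basic protein, magnesium acetate and [γ-33P]-ATP (about 500 cpm/pmol). Started with Mg-ATP mix, 40 min at room temperature, stopped with 3% phosphoric acid. Spotted on P30 filters, washed in 75 mM phosphoric acid and methanol, scintillation counted. Mean ± SD of three independent experiments.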"}, "[3]": {"system": "NCM460", "assay": "Cytotoxicity against human NCM460 cells assessed as reduction in cell growth after 72 hrs by MTT assay", "type": "cell-based", "conditions": "NCM460, 72 h"}, "[4]": {"system": "HUVEC", "assay": "Antimigratory activity in HUVEC assessed as reduction in VEGF-induced cell migration at 2.5 uM measured after 6 hrs by wound healing assay relative to control", "type": "functional", "conditions": "Homo sapiens", "outline": "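Confluent HUVECs starved 12 h in M200 with 2% FBS, scratched with pipette tip; fresh M200 with 25 ng/mL VEGF plus vehicle, 2.5 μM sunitinib or compound (1, 2.5 μM); wound imaged at 0, 6, 12 and 24 h by inverted microscopy.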"}, "[5]": {"system": "HT-29", "assay": "Antiangiogenic activity in human HT-29 cells assessed as decrease in secreted MMP2 activity at 1 to 20 uM after 24 hrs by gelatin zymography", "type": "functional, cell-based", "outline": "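HT29 cells treated 1, 5, 10 or 20 μM for 24 h; supernatant run non-reducing on 10% SDS-PAGE with 2% gelatin; SDS removed with 2% Triton X-100, gel incubated 48 h at 37°C in Tris pH 7.5/NaCl/CaCl2 buffer, Coomassie stained; clear MMP-2 and MMP-9 bands quantified by densitometry.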"}, "[6]": {"assay": "Induction of apoptosis in human HT-29 cells assessed as viable cells at 5 uM after 72 hrs by Annexin V-FITC/propidium iodide staining based flow cytometric analysis (reference value: 81.1%)", "type": "cell-based", "conditions": "read-out: Activity"}, "[7]": {"system": "HT-29", "assay": "Antitumor activity against human HT-29 cells xenografted in mouse assessed as reduction in mTOR phosphorylation in tumor at 20 to 60 mg/kg, po administered every other day for 3 weeks and measured at 20 days post treatment by immunohistochemical staining", "type": "functional, organism-based"}, "[8]": {"system": "HT-29", "assay": "Downregulation of VEGF mRNA expression in human HT-29 cells after 24 hrs by RT-qPCR assay", "type": "functional, cell-based", "outline": "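HT29 cells treated with 1, 5, 10 or 20 μM for 24 h; total RNA extracted with TRIzol; SYBR Green qPCR, 40 cycles of 5 s at 95°C and 60 s at 60°C in 20-μL reactions.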"}, "[9]": {"system": "HUVEC", "assay": "Induction of apoptosis in VEGF-stimulated HUVEC assessed as early apoptotic cells at 20 uM after 24 hrs by Annexin V-FITC/propidium iodide staining based flow cytometric analysis (reference value: 7%)", "type": "cell-based", "conditions": "human", "outline": "(§1)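 HUVECs plated at 5×10^5 per well and treated 24 h with 1, 5, 10 or 20 μM. Detached and adherent cells were pooled, washed in ice-cold PBS and resuspended in fresh medium. 1×10^5 cells were stained with annexin-V-FITC in annexin-V buffer for 20 min in the dark, then PI (50 μg/mL) was added. Read-out by flow cytometry.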"}, "[10]": {"system": "HT-29", "assay": "Downregulation of MMP9 expression in human HT-29 cells after 24 hrs by immunoblot analysis", "type": "functional, cell-based"}, "[11]": {"assay": "Induction of apoptosis in human HT-29 cells assessed as viable cells at 1 uM after 24 hrs by Annexin V-FITC/propidium iodide staining based flow cytometric analysis (reference value: 80.8%)", "type": "cell-based", "conditions": "read-out: Activity"}, "[12]": {"system": "HT-29", "assay": "Inhibition of Akt/mTOR signalling in human HT-29 cells assessed as reduction in mTOR phosphorylation at Ser2448 residue incubated for 24 hrs by immunoblot analysis", "type": "cell-based", "outline": "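HT29 cells were exposed to the indicated concentrations for 24 h. Cell lysates were then immunoblotted for the phosphorylated proteins.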"}, "[13]": {"system": "Chorioallantoic membrane", "assay": "Antiangiogenic activity in Leghorn chicken fertilized egg chorioallantoic membrane assessed as reduction in number of blood vessel formation at 20 nmol measured after 48 hrs by CAM assay relative to saline treated control", "type": "functional, tissue-based", "conditions": "Gallus gallus", "outline": "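Fertile Leghorn eggs incubated at 37.8°C, 40% humidity; window opened on day 7; compound, sunitinib or 0.9% NaCl mixed with DMSO applied on filter paper onto CAM; 48 h incubation, methanol fixation, photography; nascent vessels counted.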"}, "[14]": {"system": "Aorta", "assay": "Inhibition of VEGF-induced capillary sprouting in Sprague-Dawley rat aortic ring treated for every 3 days for 7 days measured on day 7 by inverted microscopy", "type": "functional, tissue-based", "outline": "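Aortas from anesthetized Sprague-Dawley rats cut into 1-mm rings and embedded in Matrigel for 1 h at 37°C. Rings starved 1 day, then cultured in opti-MEM with 2.5% FBS and 30 ng/mL VEGF plus compound. Treatment renewed every 3 days for 7 days. Sprouting imaged on day 7 by inverted microscopy.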"}, "[15]": {"system": "HUVEC", "assay": "Induction of apoptosis in VEGF-stimulated HUVEC assessed as late apoptotic cells at 1 uM after 24 hrs by Annexin V-FITC/propidium iodide staining based flow cytometric analysis (reference value: 11.3%)", "type": "cell-based", "conditions": "human", "outline": "as §1"}, "[16]": {"system": "HT-29", "assay": "Antitumor activity against human HT-29 cells xenografted in mouse assessed as increase in apoptosis in tumor at 20 to 60 mg/kg, po administered every ither day for 3 weeks and measured at 20 days post treatment by TUNEL assay", "type": "functional, organism-based"}, "[17]": {"assay": "Induction of apoptosis in human HT-29 cells assessed as viable cells at 20 uM after 24 hrs by Annexin V-FITC/propidium iodide staining based flow cytometric analysis (reference value: 80.8%)", "type": "cell-based", "conditions": "read-out: Activity"}, "[18]": {"system": "HT-29", "assay": "Downregulation of VEGF expression in human HT-29 cells after 24 hrs by immunoblot analysis", "type": "functional, cell-based"}, "[19]": {"system": "HCT-116", "assay": "Cytotoxicity against human HCT116 cells assessed as reduction in cell growth after 72 hrs by MTT assay", "type": "cell-based", "conditions": "HCT-116, 72 h"}, "[20]": {"system": "HUVEC", "assay": "Effect on total STAT3 expression in VEGF-induced HUVEC at 1 to 20 uM pre-incubated for 2 hrs followed by VEGF stimulation and measured after 15 mins by Western blot analysis", "type": "ADME, cell-based", "conditions": "human, 0.25 h", "outline": "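HUVECs serum-starved overnight, pretreated with compound (methods: 1, 2.5, 5, 10 μM for 2 h; legend: 1, 5, 10, 20 μM for 1.5 h), then VEGF 50 ng/mL (methods: VEGF165, 15 min; legend: 30 min); lysates equalized by Bradford, ~20 μg protein resolved on gradient SDS-PAGE, immunoblotted, ECL detection.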"}, "[21]": {"system": "HUVEC", "assay": "Induction of apoptosis in VEGF-stimulated HUVEC assessed as necrotic cells at 1 uM after 24 hrs by Annexin V-FITC/propidium iodide staining based flow cytometric analysis (reference value: 12.1%)", "type": "cell-based", "conditions": "human", "outline": "as §1"}}, "note": "Activity calls are given as the source filed them. The rule behind the calls is not given here."}
{"smiles": "COc1ccc(NC(=O)c2cccc(/C=C3\\CC(=O)N(c4ccc(C)cc4)C3=O)c2)cc1", "values": [{"measurement": "Activity", "setting": "[1]", "result": "Active"}, {"measurement": "inhibition", "setting": "[2]", "result": "50 to 70", "unit": "%"}, {"measurement": "IC50", "setting": "[3]", "result": "> 100", "unit": "µM"}, {"measurement": "inhibition at 2.5 µM", "setting": "[4]", "result": 30, "unit": "%"}, {"measurement": "inhibition", "setting": "[5]", "result": "Active"}, {"measurement": "viability at 72 h, 5 µM", "setting": "[6]", "result": 76.9, "unit": "%"}, {"measurement": "inhibition", "setting": "[7]", "result": "Active"}, {"measurement": "inhibition", "setting": "[8]", "result": "inactive"}, {"measurement": "Activity", "setting": "[9]", "result": 9.8, "unit": "%"}, {"measurement": "inhibition", "setting": "[10]", "result": "Dose-dependent effect"}, {"measurement": "viability at 24 h, 1 µM", "setting": "[11]", "result": 79.9, "unit": "%"}, {"measurement": "inhibition", "setting": "[12]", "result": "Dose-dependent effect"}, {"measurement": "inhibition", "setting": "[13]", "result": 96.4, "unit": "%"}, {"measurement": "inhibition", "setting": "[14]", "result": "Dose-dependent effect"}, {"measurement": "Activity", "setting": "[15]", "result": 10.4, "unit": "%"}, {"measurement": "Activity", "setting": "[16]", "result": "Active"}, {"measurement": "viability at 24 h, 20 µM", "setting": "[17]", "result": 78.9, "unit": "%"}, {"measurement": "inhibition", "setting": "[18]", "result": "Dose-dependent effect"}, {"measurement": "IC50", "setting": "[19]", "result": "> 100", "unit": "µM"}, {"measurement": "Activity", "setting": "[20]", "result": "Not Active"}, {"measurement": "Activity", "setting": "[21]", "result": 6.2, "unit": "%"}]}
